Reference: ChEMBL document CHEMBL1649517, “Effect of MexXY overexpression on ceftobiprole susceptibility in Pseudomonas aeruginosa” (2009)
Values after ≈ are worked out from the molar mass of the structure shown.

What was measured:
Pseudomonas aeruginosa [1] = assay: Antimicrobial activity against Pseudomonas aeruginosa isolate OC16827 harboring plasmid MexXY expressing mexXY gene by broth microdilution method; format: functional
Summary of the method: (§1)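 CLSI broth microdilution MIC on P. aeruginosa transformants. Plasmids (control vector pJAK16, pMexXY or cloned mexZ repressor; 200 ng) were electroporated into fresh electrocompetent cells, and transformants were selected on Mueller-Hinton plates with chloramphenicol 200 or 400 μg/ml. Cultures were kept in chloramphenicol 200 μg/ml to maintain the plasmid, with 1 mM IPTG to induce the cloned gene.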

Pseudomonas aeruginosa [2] = assay: Antimicrobial activity against Pseudomonas aeruginosa isolate OC17355 harboring plasmid JAK16 expressing mexXY gene by broth microdilution method; format: functional; summary of the method: as §1
Pseudomonas aeruginosa [3] = assay: Antimicrobial activity against Pseudomonas aeruginosa isolate OC17349 by broth microdilution method; format: functional
Summary of the method: (§2)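 Clinical P. aeruginosa isolates, baseline and posttreatment, collected in ceftobiprole phase III clinical trials. MICs were measured by CLSI broth microdilution.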

Pseudomonas aeruginosa [4] = assay: Antimicrobial activity against Pseudomonas aeruginosa isolate OC17355 by broth microdilution method; format: functional; summary of the method: as §2
Pseudomonas aeruginosa [5] = assay: Antimicrobial activity against Pseudomonas aeruginosa isolate OC16827 by broth microdilution method; format: functional; summary of the method: as §2
Pseudomonas aeruginosa [6] = assay: Antimicrobial activity against Pseudomonas aeruginosa isolate OC14551 by broth microdilution method; format: functional; summary of the method: as §2
Pseudomonas aeruginosa [7] = assay: Antimicrobial activity against Pseudomonas aeruginosa isolate OC16830 harboring plasmid JAK16 expressing mexXY gene by broth microdilution method; format: functional; summary of the method: as §1
Pseudomonas aeruginosa [8] = assay: Antimicrobial activity against Pseudomonas aeruginosa PAO1 harboring plasmid JAK16 expressing mexXY gene by broth microdilution method; format: functional; summary of the method: as §1
Pseudomonas aeruginosa [9] = assay: Antimicrobial activity against Pseudomonas aeruginosa isolate OC16827 harboring plasmid JAK16 expressing mexXY gene by broth microdilution method; format: functional; summary of the method: as §1
Pseudomonas aeruginosa [10] = assay: Antimicrobial activity against Pseudomonas aeruginosa isolate OC14552 by broth microdilution method; format: functional; summary of the method: as §2
Pseudomonas aeruginosa [11] = assay: Antimicrobial activity against Pseudomonas aeruginosa isolate OC17355 harboring plasmid MexZ expressing mexXY gene by broth microdilution method; format: functional; summary of the method: as §1
Pseudomonas aeruginosa [12] = assay: Antimicrobial activity against Pseudomonas aeruginosa isolate OC14805 by broth microdilution method; format: functional; summary of the method: as §2
Pseudomonas aeruginosa [13] = assay: Antimicrobial activity against Pseudomonas aeruginosa isolate OC16830 harboring plasmid MexZ expressing mexXY gene by broth microdilution method
Pseudomonas aeruginosa [14] = assay: Antimicrobial activity against Pseudomonas aeruginosa isolate OC14812 by broth microdilution method; format: functional; summary of the method: as §2
Pseudomonas aeruginosa [15] = assay: Antimicrobial activity against Pseudomonas aeruginosa isolate OC16830 by broth microdilution method; format: functional; summary of the method: as §2
Pseudomonas aeruginosa [16] = assay: Antimicrobial activity against Pseudomonas aeruginosa PAO1 harboring plasmid MexZ expressing mexXY gene by broth microdilution method; format: functional; summary of the method: as §1
Pseudomonas aeruginosa [17] = assay: Antimicrobial activity against Pseudomonas aeruginosa isolate OC14812 harboring plasmid MexZ expressing mexXY gene by broth microdilution method; format: functional; summary of the method: as §1
Pseudomonas aeruginosa [18] = assay: Antimicrobial activity against Pseudomonas aeruginosa isolate OC14812 harboring plasmid JAK16 expressing mexXY gene by broth microdilution method; format: functional; summary of the method: as §1
Pseudomonas aeruginosa [19] = assay: Antimicrobial activity against Pseudomonas aeruginosa isolate OC16827 harboring plasmid MexZ expressing mexXY gene by broth microdilution method
Pseudomonas aeruginosa [20] = assay: Antimicrobial activity against Pseudomonas aeruginosa isolate OC14551 harboring plasmid JAK16 expressing mexXY gene by broth microdilution method; format: functional; summary of the method: as §1
Pseudomonas aeruginosa [21] = assay: Antimicrobial activity against Pseudomonas aeruginosa PAO1 harboring plasmid MexXY expressing mexXY gene by broth microdilution method; format: functional; summary of the method: as §1
Pseudomonas aeruginosa [22] = assay: Antimicrobial activity against Pseudomonas aeruginosa isolate OC14551 harboring plasmid MexZ expressing mexXY gene by broth microdilution method; format: functional; summary of the method: as §1
Pseudomonas aeruginosa [23] = assay: Antimicrobial activity against Pseudomonas aeruginosa isolate OC14551 on day 8 by broth microdilution method; details: isolate OC14551, 192 h
Pseudomonas aeruginosa [24] = assay: Antimicrobial activity against Pseudomonas aeruginosa isolate OC14805 on day 4 by broth microdilution method; format: functional; details: isolate OC14805, 96 h; summary of the method: as §2
Pseudomonas aeruginosa [25] = assay: Antimicrobial activity against Pseudomonas aeruginosa isolate OC14805 after > 14 days by broth microdilution method; format: functional; details: isolate OC14805, 336 h; summary of the method: as §2
Pseudomonas aeruginosa [26] = assay: Antimicrobial activity against Pseudomonas aeruginosa isolate OC14805 after 7 to 14 days by broth microdilution method; format: functional; summary of the method: as §2
Pseudomonas aeruginosa [27] = assay: Antimicrobial activity against Pseudomonas aeruginosa isolate OC14552 on day 4 by broth microdilution method; format: functional; details: isolate OC14552, 96 h; summary of the method: as §2
Pseudomonas aeruginosa [28] = assay: Antimicrobial activity against Pseudomonas aeruginosa isolate OC17349 after 7 to 14 days by broth microdilution method; format: functional; summary of the method: as §2
Pseudomonas aeruginosa [29] = assay: Antimicrobial activity against Pseudomonas aeruginosa isolate OC16827 after end of treatment by broth microdilution method; format: functional; summary of the method: as §2
Pseudomonas aeruginosa [30] = assay: Antimicrobial activity against Pseudomonas aeruginosa isolate OC17349 on day 4 by broth microdilution method; format: functional; details: isolate OC17349, 96 h; summary of the method: as §2
Pseudomonas aeruginosa [31] = assay: Antimicrobial activity against Pseudomonas aeruginosa isolate OC17349 after end of treatment by broth microdilution method; format: functional; summary of the method: as §2
Pseudomonas aeruginosa [32] = assay: Antimicrobial activity against Pseudomonas aeruginosa isolate OC16827 on day 14 by broth microdilution method; format: functional; details: isolate OC16827, 336 h; summary of the method: as §2

Row | Compound | MIC (Pseudomonas aeruginosa [1]) | MIC (Pseudomonas aeruginosa [2]) | MIC (Pseudomonas aeruginosa [3]) | MIC (Pseudomonas aeruginosa [4]) | MIC (Pseudomonas aeruginosa [5]) | MIC (Pseudomonas aeruginosa [6]) | MIC (Pseudomonas aeruginosa [7]) | MIC (Pseudomonas aeruginosa [8]) | MIC (Pseudomonas aeruginosa [9]) | MIC (Pseudomonas aeruginosa [10]) | MIC (Pseudomonas aeruginosa [11]) | MIC (Pseudomonas aeruginosa [12]) | MIC (Pseudomonas aeruginosa [13]) | MIC (Pseudomonas aeruginosa [14]) | MIC (Pseudomonas aeruginosa [15]) | MIC (Pseudomonas aeruginosa [16]) | MIC (Pseudomonas aeruginosa [17]) | MIC (Pseudomonas aeruginosa [18]) | MIC (Pseudomonas aeruginosa [20]) | MIC (Pseudomonas aeruginosa [22]) | other results
1 | CC(C)(O/N=C(\C(=O)N[C@@H]1C(=O)N2C(C(=O)[O-])=C(C[n+]3ccccc3)CS[C@H]12)c1csc(N)n1)C(=O)O [CEFTAZIDIME] | 2 µg/mL (≈ 3.66 µM) | 4 µg/mL (≈ 7.32 µM) | 4 µg/mL (≈ 7.32 µM) | 4 µg/mL (≈ 7.32 µM) | 2 µg/mL (≈ 3.66 µM) | 4 µg/mL (≈ 7.32 µM) | 2 µg/mL (≈ 3.66 µM) | 2 µg/mL (≈ 3.66 µM) | 2 µg/mL (≈ 3.66 µM) | 4 µg/mL (≈ 7.32 µM) | 4 µg/mL (≈ 7.32 µM) | 2 µg/mL (≈ 3.66 µM) | 2 µg/mL (≈ 3.66 µM) | 4 µg/mL (≈ 7.32 µM) | 2 µg/mL (≈ 3.66 µM) | 1 µg/mL (≈ 1.83 µM) | 4 µg/mL (≈ 7.32 µM) | 4 µg/mL (≈ 7.32 µM) | 4 µg/mL (≈ 7.32 µM) | 4 µg/mL (≈ 7.32 µM) | MIC (Pseudomonas aeruginosa [19]): 2 µg/mL (≈ 3.66 µM); MIC (Pseudomonas aeruginosa [21]): 1 µg/mL (≈ 1.83 µM)
2 | Nc1nc(/C(=N/O)C(=O)N[C@@H]2C(=O)N3C(C(=O)O)=C(/C=C4\CCN([C@@H]5CCNC5)C4=O)CS[C@H]23)ns1 [CEFTOBIPROLE] | 16 µg/mL (≈ 29.9 µM) | 8 µg/mL (≈ 15 µM) | 4 µg/mL (≈ 7.48 µM) | 16 µg/mL (≈ 29.9 µM) | 4 µg/mL (≈ 7.48 µM) | 16 µg/mL (≈ 29.9 µM) | 16 µg/mL (≈ 29.9 µM) | 4 µg/mL (≈ 7.48 µM) | 4 µg/mL (≈ 7.48 µM) | 4 µg/mL (≈ 7.48 µM) | 2 µg/mL (≈ 3.74 µM) | 2 µg/mL (≈ 3.74 µM) | 1 µg/mL (≈ 1.87 µM) | 16 µg/mL (≈ 29.9 µM) | 16 µg/mL (≈ 29.9 µM) | 1 µg/mL (≈ 1.87 µM) | 2 µg/mL (≈ 3.74 µM) | 16 µg/mL (≈ 29.9 µM) | 16 µg/mL (≈ 29.9 µM) | 4 µg/mL (≈ 7.48 µM) | MIC (Pseudomonas aeruginosa [23]): 16 µg/mL (≈ 29.9 µM); MIC (Pseudomonas aeruginosa [24]): 4 µg/mL (≈ 7.48 µM); MIC (Pseudomonas aeruginosa [25]): 16 µg/mL (≈ 29.9 µM); MIC (Pseudomonas aeruginosa [26]): 16 µg/mL (≈ 29.9 µM); MIC (Pseudomonas aeruginosa [27]): 4 µg/mL (≈ 7.48 µM); MIC (Pseudomonas aeruginosa [28]): 16 µg/mL (≈ 29.9 µM); MIC (Pseudomonas aeruginosa [29]): 16 µg/mL (≈ 29.9 µM); MIC (Pseudomonas aeruginosa [30]): 16 µg/mL (≈ 29.9 µM); MIC (Pseudomonas aeruginosa [31]): 16 µg/mL (≈ 29.9 µM); MIC (Pseudomonas aeruginosa [19]): 1 µg/mL (≈ 1.87 µM); MIC (Pseudomonas aeruginosa [32]): 16 µg/mL (≈ 29.9 µM); MIC (Pseudomonas aeruginosa [21]): 32 µg/mL (≈ 59.9 µM)
3 | GENTAMICIN |  | 16 µg/mL | 4 µg/mL | 4 µg/mL | 4 µg/mL | 4 µg/mL | 8 µg/mL | 4 µg/mL | 4 µg/mL | 4 µg/mL | 0.25 µg/mL | 2 µg/mL |  | 8 µg/mL | 8 µg/mL | 0.25 µg/mL | 2 µg/mL | 8 µg/mL | 8 µg/mL | 4 µg/mL | 
